Source: ChEMBL document CHEMBL2150946, “Rationally designed cyclic analogues of luteinizing hormone-releasing hormone: enhanced enzymatic stability and biological properties” (Eur J Med Chem, 2012)
One block for each compound: values may come before it. Activity calls are given as the source filed them. The rule behind the calls is not given here.

Assays:
[1] = Metabolic stability in mouse renal epithelial cell membranes assessed as compound remaining at 10 nM measured at 30 mins; assay type: ADME, cell-based; settings: for remaining at 0.5 h, 0.01 µM: renal epithelial cell membranes, read-out: Stability
In short: (§1)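 Mouse kidney membranes (100,000 × g pellet) in 20 mM phosphate/100 mM NaCl, pH 7.4, at 4 mg/ml protein, incubated with 10 nM peptide at 37 °C with shaking. Sampling at 0, 30, 60 and 120 min was stopped with acetonitrile. LC-MS/MS (MRM) peak areas are expressed relative to t = 0 (100%).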

[2] = system: HEK293; assay: (§2) Displacement of [125I]-Tyr6, His5 from human LHRH1 receptor expressed in HEK 293 cells after 16 to 19 hrs by gamma counter; assay type: cell-based
In short: (§3)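 Competition binding on membranes from HEK 293 cells stably expressing human LHRH-I receptor, in HEPES buffer with CaCl2, MgCl2 and 0.5% BSA, pH 7.4. Radioligand was 120,000–240,000 cpm [125I-Tyr6,His5]LHRH with rising peptide concentrations, 16–19 h at 4 °C. Samples were filtered on PEI-soaked GF/C and gamma counted. Data were fitted to a one-site model by nonlinear regression; 3–4 experiments.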

[3] = as §2; assay type: cell-based; settings: hek293; in short: as §3
[4] = Analytical recovery in overnight fasted C57BL/6N mouse plasma assessed as compound recovered at 5 ng/mL, ip
[5] = Drug excretion in overnight fasted C57BL/6N mouse assessed as elimination rate constant at 1 mg/kg, ip; assay type: ADME, organism-based; parameters: dose 1 mg/kg, route intraperitoneal; settings: in vivo, read-out: Drug excretion (converted)
In short: (§4)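 Male C57BL/6 mice, fasted 12 h overnight, given 1 mg kg-1 i.p. in saline. Blood was taken by cardiac puncture under isoflurane at 1, 2, 4 and 6 h post-dose (n = 5). Plasma was deproteinized and peptide was quantified by LC-MS/MS (MRM) against an internal standard using nine-point calibration curves. Parameters were derived from the plasma concentration–time data.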

[6] = Cmax in overnight fasted C57BL/6N mouse at 1 mg/kg, ip; assay type: ADME, organism-based; parameters: dose 1 mg/kg, route intraperitoneal; settings: in vivo; in short: as §4
[7] = system: Mus musculus; assay: Agonist activity at LHRH1 receptor in C57BL/6N mouse assessed as release of testosterone in plasma at 1 ug/kg, ip in presence of cetrorelix; assay type: functional, organism-based
In short: (§5)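 Male C57BL/6N mice first received cetrorelix 1 mg kg-1 i.p. After 15 min, peptide was given i.p. at 1 or 100 µg kg-1 (n = 5). Plasma testosterone was quantified by LC-MS/MS with a dexamethasone internal standard.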

[8] = system: Plasma; assay: Metabolic stability in overnight fasted C57BL/6N mouse plasma at 1 mg/kg, ip; assay type: ADME, organism-based; parameters: dose 1 mg/kg, route intraperitoneal; settings: in vivo
In short: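 Plasma peptide stability in vivo: fasted male C57BL/6 mice received 1 mg kg-1 i.p. in saline. Cardiac-puncture plasma was collected at 1, 2, 4 and 6 h (n = 5). Peptide was measured by LC-MS/MS after protein precipitation.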

[9] = Metabolic stability in overnight fasted C57BL/6N mouse plasma assessed as compound remaining at 50 ng/mL, ip; assay type: ADME, cell-free; settings: read-out: Stability
In short: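 Recovery of spiked peptide from mouse plasma at 5 and 50 ng/mL. Plasma was extracted by protein precipitation and analysed by LC-MS/MS with an internal standard.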

[10] = system: Mus musculus; assay: Agonist activity at LHRH1 receptor in C57BL/6N mouse assessed as testosterone AUC (1 to 6 hrs) at 1 mg/kg, ip; assay type: functional; settings: route intraperitoneal
In short: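 Male C57BL/6N mice were dosed 1 mg kg-1 i.p. with saline vehicle controls (n = 5). Cardiac-puncture plasma was taken at 1, 2, 4 and 6 h. Testosterone was quantified by LC-MS/MS with a dexamethasone internal standard, calibrated 0.05–100 ng mL-1. AUC was computed over 1–6 h; mean ± SD.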

[11] = AUC in overnight fasted C57BL/6N mouse at 1 mg/kg, ip; assay type: ADME, organism-based; parameters: dose 1 mg/kg, route intraperitoneal; settings: plasma; in short: as §4
[12] = system: Mus musculus; assay: Agonist activity at LHRH1 receptor in C57BL/6N mouse assessed as release of testosterone in plasma at 1 ug/kg, ip; assay type: functional, organism-based
In short: (§6)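 Male C57BL/6N mice were pretreated i.p. with saline. After 15 min, peptide was given i.p. at 1 or 100 µg kg-1 (n = 5). Plasma testosterone was measured by LC-MS/MS with a dexamethasone internal standard.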

[13] = Half life in overnight fasted C57BL/6N mouse at 1 mg/kg, ip; assay type: ADME, organism-based; parameters: dose 1 mg/kg, route intraperitoneal; settings: in vivo; in short: as §4
[14] = Metabolic stability in mouse renal epithelial cell membranes assessed as compound remaining at 10 nM measured at 120 mins; assay type: ADME, cell-based; settings: read-out: Stability; in short: as §1
[15] = system: Mus musculus; assay: Agonist activity at LHRH1 receptor in C57BL/6N mouse assessed as release of testosterone in plasma at 100 ug/kg, ip; assay type: functional, organism-based; in short: as §6
[16] = Tmax in overnight fasted C57BL/6N mouse at 1 mg/kg, ip; assay type: ADME, organism-based; parameters: dose 1 mg/kg, route intraperitoneal; settings: in vivo; in short: as §4
[17] = system: Mus musculus; assay: Agonist activity at LHRH1 receptor in C57BL/6N mouse assessed as release of testosterone in plasma at 100 ug/kg, ip in presence of cetrorelix; assay type: functional, organism-based; in short: as §5

remaining at 0.5 h, 0.01 µM [1]: 90%
Compound: COc1ccc(C[C@@H]2NC(=O)[C@H](CO)NC(=O)[C@H](Cc3c[nH]c4ccccc34)NC(=O)[C@H](Cc3cnc[nH]3)NC(=O)[C@@H]3CCCN3C(=O)CCCCCNC(=O)C[C@H](C)NC(=O)[C@@H]3CCCN3C(=O)[C@H](CCCNC(=N)N)NC(=O)[C@H](CC(C)C)NC(=O)[C@@H](CC(C)C)NC2=O)cc1
inhibition [2]: Dose-dependent effect
pIC50 [3]: 5.54

remaining at 0.5 h, 0.01 µM [1]: 68%
Compound: COc1ccc(C[C@@H]2NC(=O)[C@H](CO)NC(=O)[C@H](Cc3c[nH]c4ccccc34)NC(=O)[C@H](Cc3cnc[nH]3)NC(=O)[C@@H]3CCCN3C(=O)CNC(=O)[C@@H]3CCN3C(=O)[C@H](CCCNC(=N)N)NC(=O)[C@H](CC(C)C)NC(=O)[C@@H](Cc3c[nH]c4ccccc34)NC2=O)cc1
inhibition [2]: Dose-dependent effect
pIC50 [3]: 5.58

Further lines, the compound ahead of its results:

Compound: CCNC(=O)[C@@H]1CCCN1C(=O)[C@H](CCCNC(=N)N)NC(=O)[C@H](CC(C)C)NC(=O)[C@@H](CC(C)C)NC(=O)[C@H](Cc1ccc(O)cc1)NC(=O)[C@H](CO)NC(=O)[C@H](Cc1c[nH]c2ccccc12)NC(=O)[C@H](Cc1c[nH]cn1)NC(=O)[C@@H]1CCC(=O)N1 [LEUPROLIDE]
recovered at 5 ng/mL [4]: > 90%
k el [5]: 0.000278 s⁻¹
Cmax [6]: 190 ng/mL
remaining at 0.5 h, 0.01 µM [1]: 3%
Activity [7]: inactive
Stability [8]: Stable
remaining at 50 ng/mL [9]: > 90%
Activity [10]: 244.1 ng·h/mL
AUC [11]: 138 ng·h/mL
inhibition [2]: Dose-dependent effect
pIC50 [3]: 9.12
Activity [12]: Active
half-life [13]: 42 min

Compound: CC(C)C[C@H](NC(=O)CNC(=O)[C@H](Cc1ccc(O)cc1)NC(=O)[C@H](CO)NC(=O)[C@H](Cc1c[nH]c2ccccc12)NC(=O)[C@H](Cc1cnc[nH]1)NC(=O)[C@@H]1CCC(=O)N1)C(=O)N[C@@H](CCCNC(=N)N)C(=O)N1CCC[C@H]1C(=O)NCC(N)=O [GONADORELIN]
Stability ([1]; epithelial cell, 0.5 h, 0.01 µM): Unstable
inhibition [2]: Dose-dependent effect

Compound: CC(C)C[C@@H]1NC(=O)[C@@H](CC(C)C)NC(=O)[C@H](Cc2ccc(O)cc2)NC(=O)[C@H](CO)NC(=O)[C@H](Cc2c[nH]c3ccccc23)NC(=O)[C@H](Cc2cnc[nH]2)NC(=O)[C@@H]2CCCN2C(=O)CCCCCNC(=O)C[C@H](C)NC(=O)[C@@H]2CCCN2C(=O)[C@H](CCCNC(=N)N)NC1=O
remaining at 0.5 h, 0.01 µM [1]: 72%
inhibition [2]: Dose-dependent effect
pIC50 [3]: 5.31

Compound: COc1ccc(C[C@@H]2NC(=O)[C@H](CO)NC(=O)[C@H](Cc3c[nH]c4ccccc34)NC(=O)[C@H](Cc3cnc[nH]3)NC(=O)[C@@H]3CCCN3C(=O)CC(C)NC(=O)[C@@H]3CCN3C(=O)[C@H](CCCNC(=N)N)NC(=O)[C@H](CC(C)C)NC(=O)[C@@H](CC(C)C)NC2=O)cc1 (some centres not stated)
remaining at 0.5 h, 0.01 µM [1]: 90%
inhibition [2]: Dose-dependent effect
pIC50 [3]: 5.82

Compound: CC(C)C[C@@H]1NC(=O)[C@@H](CC(C)C)NC(=O)[C@H](Cc2ccc(O)cc2)NC(=O)[C@H](CO)NC(=O)[C@H](Cc2c[nH]c3ccccc23)NC(=O)[C@H](Cc2cnc[nH]2)NC(=O)[C@@H]2CCCN2C(=O)C[C@H](C)NC(=O)[C@@H]2CCCN2C(=O)[C@H](CCCNC(=N)N)NC1=O
remaining at 2 h, 0.01 µM [14]: 100%
recovered at 5 ng/mL [4]: > 90%
k el [5]: 0.000278 s⁻¹
Activity [15]: Active
Cmax [6]: 834 ng/mL
remaining at 0.5 h, 0.01 µM [1]: 100%
Tmax [16]: 60 min
Stability [8]: Stable
remaining at 50 ng/mL [9]: > 90%
Activity [10]: 61.1 ng·h/mL
AUC [11]: 808 ng·h/mL
inhibition [2]: Dose-dependent effect
pIC50 [3]: 6.17
half-life [13]: 30 min
Activity [17]: inactive
